Source: ChEMBL document CHEMBL2434874, “Synthesis and antiproliferative activity of benzofuran-based analogs of cercosporamide against non-small cell lung cancer cell lines” (Eur J Med Chem, 2013)

What was measured:
[1] = Cytotoxicity against human NSCLC-N6 cells expressing mutant p53 by MTT assay; format: functional, cell-based
Procedure, shortened: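 Cells grown in RPMI 1640 and seeded in 96-well plates (NSCLC-N6 at 10⁵ cells/mL). Cells exposed to drug continuously. Growth measured colorimetrically by mitochondrial reduction of MTT to formazan, with solubilized formazan read at 570 nm. Eight replicates per concentration; control growth from 8 determinations.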

[2] = test system: A549; test: Cytotoxicity against human A549 cells expressing wild type p53 by MTT assay; format: functional, cell-based
[3] = Homo sapiens, NSCLC-N6, read-out: IC50
[4] = Homo sapiens, A549, read-out: IC50

| SMILES | IC50 [1, 3] [µM] | IC50 [2, 4] [µM] | IC50 ([1]; nsclc-n6) | IC50 ([2]; a549) |
| --- | --- | --- | --- | --- |
| CCOC(=O)c1oc2c(Br)c(OC)cc(OC)c2c1C | > 87.4 | > 87.4 |  |  |
| COc1cc(OC)c2c(C)c(C=O)oc2c1C#N |  |  | Not Active | Not Active |
| CCCNC(=O)c1oc2c(C(N)=O)c(OC)cc(OC)c2c1C | > 93.6 | > 93.6 |  |  |
| COc1cc(OC)c2c(C)c(C=O)oc2c1C(N)=O | 44.4 | 63.8 |  |  |
| Cc1c(C=O)oc2c(C(N)=O)c(O)cc(O)c12 | 60.8 | 108 |  |  |
| COc1cc(OC)c2c(C)c(C=O)oc2c1 |  |  | Not Active | Not Active |
| CCOC(=O)c1oc2c(C#N)c(OC)cc(OC)c2c1C |  |  | Not Active | Not Active |
| CCOC(=O)c1oc2cc(O)cc(O)c2c1C | 65.6 | 68.6 |  |  |
| Cc1c(C=O)oc2cc(OCc3ccccc3)cc(OCc3ccccc3)c12 | > 80.6 | > 80.6 |  |  |
| CCOC(=O)c1oc2c(C(N)=O)c(OCc3ccccc3)cc(OCc3ccccc3)c2c1C | < 7.2 | < 7.2 |  |  |
| COc1cc(OC)c2c(C)c(C(=O)Nc3ccccc3)oc2c1C(N)=O | < 9.3 | < 9.3 |  |  |
| COc1cc(OC)c2c(C)c(C=O)oc2c1Br |  | 49.5 | Not Active |  |
| COc1cc(OC)c2c(C)c(C(=O)Nc3ccccn3)oc2c1C(N)=O | > 84.4 | > 84.4 |  |  |
| CCOC(=O)c1oc2cc(OC)cc(OC)c2c1C |  |  | Not Active | Not Active |
| CCOC(=O)c1oc2cc(OCc3ccccc3)cc(OCc3ccccc3)c2c1C | > 72 | > 72 |  |  |
| CCOC(=O)c1oc2c(C(N)=O)c(O)cc(O)c2c1C | 32.9 | 24 |  |  |
| COc1cc(OC)c2c(C)c(C(=O)Nc3ccncc3)oc2c1C(N)=O | < 9.3 | < 9.3 |  |  |
| Cc1c(C=O)oc2cc(O)cc(O)c12 |  |  | Not Active | Not Active |
| COc1cc(OC)c2c(C)c(C(=O)NCc3ccccc3)oc2c1C(N)=O | > 81.4 | 54.8 |  |  |
| CCOC(=O)c1oc2c(C(N)=O)c(OC)cc(OC)c2c1C |  |  | Not Active | Not Active |
| COc1cc(OC)c2c(C)c(C(N)=O)oc2c1C(N)=O | 22.6 | 39.4 |  |  |
